{
  "source": "paper PMC4885108",
  "about": "(Journal of medicinal chemistry, 2016)",
  "key": {"S. pyogenes ATCC 49399": {"tested_on": "S. pyogenes ATCC 49399", "conditions": "ref 22 (Bouley et al.); cited from earlier work"}, "[1]": {"tested_on": "B. licheniformis ATCC 12759", "conditions": "ref 22 (Bouley et al.); cited from earlier work"}, "red blood cells [2]": {"tested_on": "red blood cells", "conditions": "at 64 μg/mL; ref 22 (Bouley et al.); cited from earlier work"}, "E. faecalis 99": {"tested_on": "E. faecalis 99", "conditions": "vancomycin-resistant clinical isolate; ref 22 (Bouley et al.); cited from earlier work"}, "B. cereus ATCC 13061": {"tested_on": "B. cereus ATCC 13061", "conditions": "ref 22 (Bouley et al.); cited from earlier work"}, "S. oralis ATCC 9811": {"tested_on": "S. oralis ATCC 9811", "conditions": "ref 22 (Bouley et al.); cited from earlier work"}, "MRSA NRS70": {"tested_on": "MRSA NRS70", "assay": "Mouse neutropenic thigh infection model", "type": "in vivo", "conditions": "thighs harvested at 24 h"}, "E. faecalis ATCC 29212": {"tested_on": "E. faecalis ATCC 29212", "conditions": "quality control strain; ref 22 (Bouley et al.); cited from earlier work"}, "[3]": {"assay": "Compound levels in plasma and uninfected thighs in the neutropenic thigh model", "type": "in vivo, mouse", "conditions": "for levels in plasma / levels in the thighs (uninfected): 24 h after infection (7 h after the last dose)"}, "S. aureus": {"tested_on": "S. aureus", "assay": "MBC determination, three strains of S. aureus together", "type": "cell-based"}, "Fast PK studies": {"assay": "Fast PK studies", "type": "in vivo", "conditions": "mouse, plasma, iv", "in_short": "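Female ICR mice (n = 2 per time point) got one tail-vein iv injection of 5, 10 or 20 mg/kg in 25% DMSO/65% propylene glycol/10% water. Plasma was precipitated with acetonitrile containing internal standard, then run by UPLC-UV or MRM against 0–50 μg/mL calibration curves. AUC and CL came from noncompartmental analysis.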"}, "red blood cells [4]": {"tested_on": "red blood cells", "assay": "Hemolysis assay", "type": "cell-based, human", "conditions": "at 64 μg/mL, Triton-X as positive control"}, "S. aureus strains": {"tested_on": "S. aureus strains", "assay": "MIC, all S. aureus strains tested", "type": "cell-based", "conditions": "Staphylococcus aureus, read-out: MIC for all S. aureus strains tested", "in_short": "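CLSI broth microdilution: 2-fold serial compound dilutions in cation-adjusted Mueller–Hinton broth, set up in triplicate. Inoculum 5 × 10^5 CFU/mL.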"}, "Full PK study": {"assay": "Full PK study", "type": "in vivo, mouse", "conditions": "10 mg/kg"}, "[5]": {"conditions": "20 mg/kg subcutaneously every 8 h"}, "[6]": {"conditions": "10 mg/kg, fast PK AUC0–last, mice, single iv dose 10 mg/kg"}},
  "note": "Read-outs that look alike come from different tables or passages of the source.",
  "data": [
    {"smiles": "N#Cc1ccc(/C=C/c2nc3ccccc3c(=O)n2-c2cccc(C(=O)O)c2)cc1", "note": "[Compound 2, (E)-3-(3-Carboxyphenyl)-2-(4-cyanostyryl)quinazolin-4(3H)-one]", "values": [
      {"measurement": "MIC S. pyogenes ATCC 49399", "setting": "S. pyogenes ATCC 49399", "result": ">128", "unit": "µg/mL"},
      {"measurement": "MIC B. licheniformis ATCC 12759", "setting": "[1]", "result": ">128", "unit": "µg/mL"},
      {"measurement": "hemolysis", "setting": "red blood cells [2]", "result": "<1", "unit": "%"},
      {"measurement": "MIC E. faecalis 99", "setting": "E. faecalis 99", "result": ">128", "unit": "µg/mL"},
      {"measurement": "MIC B. cereus ATCC 13061", "setting": "B. cereus ATCC 13061", "result": ">128", "unit": "µg/mL"},
      {"measurement": "MIC S. oralis ATCC 9811", "setting": "S. oralis ATCC 9811", "result": ">128", "unit": "µg/mL"},
      {"measurement": "lowering of the bacterial load compared to the negative control", "setting": "MRSA NRS70; [5]", "result": "not able to achieve statistically significant efficacy"},
      {"measurement": "MIC E. faecalis ATCC 29212", "setting": "E. faecalis ATCC 29212", "result": ">128", "unit": "µg/mL"},
      {"measurement": "levels in plasma", "setting": "[3]; 20 mg/kg sc every 8 h", "result": "1130 ± 1070", "unit": "ng/mL"},
      {"measurement": "levels in the thighs (uninfected)", "setting": "[3]; 20 mg/kg sc every 8 h", "result": "24 ± 23", "unit": "ng/mL"},
      {"measurement": "fold difference between MIC and MBC", "setting": "S. aureus", "result": "> 4", "unit": "fold"}
    ]},
    {"smiles": "O=c1c2ccccc2nc(/C=C/c2ccc(F)cc2)n1-c1cccc(O)c1", "note": "[Compound 5, (E)-3-(3-Hydroxyphenyl)-2-(4-fluorostyryl)quinazolin-4(3H)-one]", "values": [
      {"measurement": "clearance", "setting": "Fast PK studies; 5 mg/kg", "result": 11, "unit": "mL/min/kg"},
      {"measurement": "clearance at 8 h", "setting": "Fast PK studies; 5 mg/kg", "result": 10.7, "unit": "mL/min/kg"},
      {"measurement": "hemolysis", "setting": "red blood cells [4]", "result": "no significant hemolytic activity"}
    ]},
    {"smiles": "N#Cc1ccc(/C=C/c2nc3ccccc3c(=O)n2-c2cccc(O)c2)cc1", "note": "[Compound 15, (E)-3-(3-Hydroxyphenyl)-2-(4-cyanostyryl)quinazolin-4(3H)-one]", "values": [
      {"measurement": "AUC(0-t)", "setting": "Fast PK studies; 5 mg/kg", "result": 450, "unit": "ng·h/mL"},
      {"measurement": "clearance at 8 h", "setting": "Fast PK studies; 5 mg/kg", "result": 186, "unit": "mL/min/kg"}
    ]},
    {"smiles": "C#Cc1ccc(/C=C/c2nc3ccccc3c(=O)n2-c2cccc(C(=O)O)c2)cc1", "note": "[Compound 27, (E)-3-(3-Carboxyphenyl)-2-(4-ethynylstyryl)quinazolin-4(3H)-one]", "values": [
      {"measurement": "clearance", "setting": "Fast PK studies; 10 mg/kg", "result": 6.4, "unit": "mL/min/kg"},
      {"measurement": "lowering of the bacterial load compared to the negative control", "setting": "MRSA NRS70; [5]", "result": "statistically significant lowering of the bacterial load"},
      {"measurement": "MIC", "setting": "S. aureus strains", "result": "≤ 0.5", "unit": "µg/mL"},
      {"measurement": "levels in plasma", "setting": "[3]; 20 mg/kg sc every 8 h", "result": "2430 ± 1640", "unit": "ng/mL"},
      {"measurement": "levels in the thighs (uninfected)", "setting": "[3]; 20 mg/kg sc every 8 h", "result": "220 ± 170", "unit": "ng/mL"},
      {"measurement": "levels in thighs, fold higher than compound 2", "setting": "[3]; 24 h after infection, 20 mg/kg sc every 8 h", "result": 9, "unit": "fold"},
      {"measurement": "AUC(0-t)", "setting": "Full PK study; ICR, mouse, plasma, iv", "result": 25700, "unit": "ng·h/mL"},
      {"measurement": "clearance", "setting": "Full PK study; ICR, mouse, plasma, iv", "result": 6.4, "unit": "mL/min/kg"},
      {"measurement": "volume of distribution (Vd), fold higher than compound 2", "setting": "Full PK study; mice, iv", "result": 10, "unit": "fold"},
      {"measurement": "Cmax after po administration, fold higher than compound 2", "setting": "Full PK study; mice, po", "result": 2, "unit": "fold"},
      {"measurement": "fold difference between MIC and MBC", "setting": "S. aureus", "result": "> 4", "unit": "fold"}
    ]},
    {"smiles": "O=C(O)c1cccc(-n2c(/C=C/c3ccc(F)cc3)nc3ccccc3c2=O)c1", "note": "[Compound 30, (E)-3-(3-Carboxyphenyl)-2-(4-fluorostyryl)quinazolin-4(3H)-one]", "values": [
      {"measurement": "clearance at 8 h", "setting": "Fast PK studies; 20 mg/kg", "result": 7.8, "unit": "mL/min/kg"}
    ]},
    {"smiles": "CC(=O)Nc1cccc(-n2c(/C=C/c3ccc(F)cc3)nc3ccccc3c2=O)c1", "note": "[Compound 42, (E)-3-(3-Acetamidophenyl)-2-(4-fluorostyryl)quinazolin-4(3H)-one]", "values": [
      {"measurement": "clearance", "setting": "Fast PK studies; 10 mg/kg", "result": 88, "unit": "mL/min/kg"},
      {"measurement": "AUC(0-t)", "setting": "Fast PK studies; [6]", "result": 4730, "unit": "ng·h/mL"}
    ]},
    {"smiles": "CS(=O)(=O)Nc1cccc(-n2c(/C=C/c3ccc(F)cc3)nc3ccccc3c2=O)c1", "note": "[Compound 43, (E)-3-(3-Methylsulfonamidophenyl)-2-(4-fluorostyryl)-quinazolin-4(3H)-one]", "values": [
      {"measurement": "clearance", "setting": "Fast PK studies; 10 mg/kg", "result": 28, "unit": "mL/min/kg"},
      {"measurement": "AUC(0-t)", "setting": "Fast PK studies; [6]", "result": 13700, "unit": "ng·h/mL"}
    ]},
    {"smiles": "N#Cc1ccc(/C=C/c2nc3ccccc3c(=O)n2-c2cccc(N)c2)cc1", "note": "[Compound 50, (E)-3-(3-Aminophenyl)-2-(4-cyanostyryl)quinazolin-4(3H)-one]", "values": [
      {"measurement": "clearance at 8 h", "setting": "Fast PK studies; 10 mg/kg", "result": 25, "unit": "mL/min/kg"},
      {"measurement": "hemolysis", "setting": "red blood cells [4]", "result": "some hemolysis"}
    ]},
    {"smiles": "CC(=O)Nc1cccc(-n2c(/C=C/c3ccc(C#N)cc3)nc3ccccc3c2=O)c1", "note": "[Compound 52, (E)-3-(3-Acetamidophenyl)-2-(4-cyanostyryl)quinazolin-4(3H)-one]", "values": [
      {"measurement": "clearance at 8 h", "setting": "Fast PK studies; 5 mg/kg", "result": 131, "unit": "mL/min/kg"}
    ]},
    {"smiles": "CC(=O)NCc1cccc(-n2c(/C=C/c3ccc(C#N)cc3)nc3ccccc3c2=O)c1", "note": "[Compound 53, (E)-3-(3-(Acetamidomethyl)phenyl)-2-(4-cyanostyryl)-quinazolin-4(3H)-one]", "values": [
      {"measurement": "clearance at 8 h", "setting": "Fast PK studies; 10 mg/kg", "result": 35, "unit": "mL/min/kg"}
    ]},
    {"smiles": "CS(=O)(=O)Nc1cccc(-n2c(/C=C/c3ccc(C#N)cc3)nc3ccccc3c2=O)c1", "note": "[Compound 54, (E)-3-(3-Methylsulfonamidophenyl)-2-(4-cyanostyryl)-quinazolin-4(3H)-one]", "values": [
      {"measurement": "clearance at 8 h", "setting": "Fast PK studies; 5 mg/kg", "result": 162, "unit": "mL/min/kg"}
    ]},
    {"smiles": "N#Cc1ccc(/C=C/c2nc3ccccc3c(=O)n2-c2cccc(C(=O)NCCO)c2)cc1", "note": "[Compound 57, (E)-3-(3-(2-Hydroxyethyl)carbomylphenyl)-2-(4-cyanostyryl)quinazolin-4(3H)-one]", "values": [
      {"measurement": "clearance at 8 h", "setting": "Fast PK studies; 10 mg/kg", "result": 29, "unit": "mL/min/kg"}
    ]},
    {"smiles": "CC(=O)NC[C@H]1CN(c2ccc(N3CCOCC3)c(F)c2)C(=O)O1", "note": "[linezolid, reference compound]", "values": [
      {"measurement": "lowering of the bacterial load compared to the negative control", "setting": "MRSA NRS70; 10 mg/kg subcutaneously every 8 h", "result": "statistically significant lowering of the bacterial load"},
      {"measurement": "levels in plasma", "setting": "[3]; 10 mg/kg sc every 8 h", "result": "not quantifiable"},
      {"measurement": "levels in the thighs (uninfected)", "setting": "[3]; 10 mg/kg sc every 8 h", "result": "not quantifiable"}
    ]}
  ]
}
